# EBV gp42 inh = inhibitors of Epstein-Barr virus glycoprotein 42; Q1HVG2; Fluorescence polarization binding assay, mP read-out; inhibition, % (tested at 21.74 µM); 220,000 tested, 0.42% active; in the data active = inhibition above about 50%
# eIF4E 4G PPI = blocks eIF4E binding to eIF4G. P63073+Q04637. TR-FRET eIF4E-eIF4GI(517-606) binding, 2 h. inhibition, % at 21.7 µM. 220,000 tested, 0.37% active. AID 782;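 also: 0% = full FRET control wells and 100% = background wells lacking eIF4GI fragment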
# p47phox inh = blocks human p47phox regulatory protein of NADPH oxidases; P14598; p47phox/p22phox peptide binding, fluorescence polarization, 2 h; inhibition, % at 24.7 µM; 220,000 tested, 0.53% active; AID 1274;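 also: 0% = p47phox with labelled peptide and 100% = labelled peptide alone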
# 14-3-3 Bad inh = disrupts binding of bovine 14-3-3 zeta to phospho-Bad peptide; inhibition, % at 21.7 µM; TR-FRET 14-3-3zeta/Dy647-pBad peptide displacement, 1 h; 220,000 tested, 0.71% active; AID 781; P63103;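 active = inhibition above about 70%, limit read from the data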;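 also: 0% = full 14-3-3 plus peptide FRET controls and 100% = background without 14-3-3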
# Target sequence (P63103 whole entry, looked up): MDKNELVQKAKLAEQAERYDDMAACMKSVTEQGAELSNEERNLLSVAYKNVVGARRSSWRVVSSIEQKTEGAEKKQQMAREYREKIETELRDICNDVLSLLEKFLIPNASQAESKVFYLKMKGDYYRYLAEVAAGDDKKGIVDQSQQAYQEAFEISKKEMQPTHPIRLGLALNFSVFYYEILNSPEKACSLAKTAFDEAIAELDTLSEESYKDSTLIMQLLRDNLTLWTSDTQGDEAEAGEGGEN
# RBBP9 inh = human RBBP9 hydrolase inhibition. O75884. recombinant RBBP9, FP-Rh probe fluorescence polarization. inhibition, % at 7.94 µM. 220,000 tested, 0.2% active. AID 1515;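 active = inhibition above the campaign mean of all tested compounds plus 3 SD, cut at about 14% in these data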;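 also: plate controls were DMSO wells with RBBP9 for no effect and wells lacking RBBP9 protein for full effect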
# Target sequence (O75884 whole entry, looked up): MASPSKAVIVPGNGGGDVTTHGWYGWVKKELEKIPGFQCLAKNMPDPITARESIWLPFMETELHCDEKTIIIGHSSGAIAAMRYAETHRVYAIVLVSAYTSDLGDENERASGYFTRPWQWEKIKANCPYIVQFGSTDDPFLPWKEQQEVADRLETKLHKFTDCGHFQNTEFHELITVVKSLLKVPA
#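 Measured by – fluorescence polarization · Test system – RBBP9 protein · Input – 2.5 µM RBBP9 dispensing solution, before mixing · Measure – percent inhibition from mP, scaled between DMSO and no-protein wells · Benchmarks – DMSO-treated enzyme wells and wells lacking RBBP9 · Times – preincubation 30 min plus labeling 45 min at 25 °C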
# WT yeast gro inh = growth inhibition of WT yeast, mitochondrial fusion screen | mitochondrial fusion phenotypic screen, WT strain | 190,000 tested, 2.1% active | inhibition, % at 10 µM; in the data active = inhibition above about 58%; tested in S. cerevisiae
# * marks the source's active call; other numbers are inactive results; x = no result given; + = active, no number. A selection: hits, their analogues and other compounds. The true share with any hit is near 3.7%.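 The calls were made as follows, unless noted: active = inhibition above about 30% (limit read from the data); inactive = the rest.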
SMILES,EBV gp42 inh,eIF4E 4G PPI,p47phox inh,14-3-3 Bad inh,RBBP9 inh,WT yeast gro inh
CN(c1ccccc1)c1nc(-n2ccnc2)nc(-n2ccnc2)n1,-21,-2,2,-6,1,36
CCOC(=O)c1cnc(-n2nc(C)cc2C)nc1NCc1ccccc1,-8,4,-4,-1,-7,65*
CCCc1cc(-c2n[nH]c(=S)n2CC)cs1,-20,8,1,-8,5,39
O=C(CCSc1nc(-c2ccco2)cc(C(F)(F)F)n1)N1CCN(c2ccccc2)CC1,5,-1,-46,0,-9,62*
Cc1cccc(C2N=C(N)Nc3nc4ccccc4n32)c1 (configuration not stated),4,1,-8,-8,-1,x
O=C(Nc1nc2ccccc2s1)c1cccc(S(=O)(=O)N2CCc3ccccc32)c1,-25,-10,-86,-7,-56,x
C=CCn1c(O)c(N=NC(=O)CNC(=O)/C=C/c2ccco2)c2ccccc21,62*,3,-14,0,3,-1
COc1ccc(OCC(=O)N/N=C/c2ccsc2)cc1,-19,-3,74*,13,-2,-40
O=C(O)CCN1C(=O)c2ccc(NC(=O)C(c3ccccc3)c3ccccc3)cc2C1=O,-13,71*,-23,-1,-2,x
O=C(C(c1ccccc1)c1ccccc1)N1CCN(c2ccccn2)CC1,8,-3,-7,-3,4,-1
COc1ccc(N2CCN(c3c(S(=O)(=O)c4ccccc4)cnc4ccc(OC)cc34)CC2)cc1,2,-6,4,-1,-8,76*
Cc1ccc(C(=O)COC(=O)c2ccc3c(c2)C(=O)N(c2cccc4ncccc24)C3=O)cc1C,-17,-48,73*,57,10,-8
O=C(CSc1c(F)c(F)cc(F)c1F)Nc1ccc(C2SCCS2)cc1,-8,-1,-24,-6,1,x
O=C(Nc1nc2c(s1)CN(Cc1ccccc1)CC2)c1cccc(S(=O)(=O)N2CCc3ccccc32)c1,111*,-128,-165,-38,-20,-23
CC(C)C(=O)Nc1nnc(SCC(=O)NCc2cccs2)s1,-12,0,-1,-4,-5,77*
Cc1[nH]n(-c2ccccc2)c(=O)c1N=Nc1ccccc1O,4,-6,-37,-22,-9,0
O=C(CSc1nnc(-c2cnccn2)n1Cc1ccco1)c1ccccc1,-1,-4,10,-11,4,99*
COc1ccc(C(=O)c2ccc(N(C)C)cc2)c(OC)c1,-12,1,2,-9,-3,-6
Oc1ccc(N=Nc2nc(-c3ccccc3)c(-c3ccccc3)[nH]2)cc1,-2,4,-50,-9,-11,92*
CNC(=O)c1cc(NC(=O)CCn2nc(-c3ccccc3)c3ccccc3c2=O)ccc1OC,-6,-1,-11,-7,-3,x
Cn1cccc1CC(=O)NNC(=S)NC(=O)c1ccc(F)cc1,-21,-1,-2,-9,-1,x
COc1ccc(OC)c(NC(=O)C2C3CCC(O3)C2C(=O)O)c1 (configuration not stated),-4,5,53*,-3,3,-13
Cc1ccccc1Cc1ccc(Cl)nn1,2,-3,-4,2,-4,-28
Cc1cc(C)cc(N2CC(O)=C(c3nc4ccccc4c(=O)[nH]3)C2=N)c1,-26,13,3,77*,5,1
CCOC(=O)c1cnn(-c2ccccc2)c1NC(=O)CN1CCCCC1,-13,3,-1,-6,-1,x
SMILES,EBV gp42 inh,eIF4E 4G PPI,p47phox inh,14-3-3 Bad inh,RBBP9 inh,WT yeast gro inh
Cc1nonc1C1CCCN1Cc1cn[nH]c1-c1ccc(-c2ccccc2)cc1 (configuration not stated),-12,1,-32,-3,-6,58*
Cc1ccc(C(=O)Nc2ccc(C(=O)O)cc2)cc1S(=O)(=O)NCc1ccccc1,-10,-3,-4,-13,-9,-4
CCN(CC)C(=O)CSc1nnc2nnc3cc(Cl)ccc3n12,67*,-3,9,1,-11,x
O=C(O)CCCCCNc1ccc2nsnc2c1[N+](=O)[O-],-25,1,-5,9,0,-5
CC1=CC(=O)C(C(C)C)=CC1=NC(=O)c1ccc(C)cc1,3,3,10,12,-1,-20
CCOc1ccc(S(=O)(=O)NN=C2CCN(C(C)=O)CC2)cc1,4,-4,4,-2,-3,14
CN(C)C(=O)CCCCCCCCC(=O)N(C)C,-12,-3,-6,-6,-6,x
